Results reported in ChEMBL document CHEMBL1122664, “Synthesis and evaluation of 19-aza- and 19-aminoandrostenedione analogues as potential aromatase inhibitors” (J Med Chem, 1984).
Where “and” joins values, the source holds several entries; their conditions need not be identical. Equal values may be shown once.

Assays:
Aromatase [1] = target: T1, Aromatase (Homo sapiens, UniProt P11511); assay: Inhibition of 0.25 uM [1-3H]-androst-4-ene-3,17-dione binding to Cytochrome P450 19A1
T1 sequence (P11511 whole entry): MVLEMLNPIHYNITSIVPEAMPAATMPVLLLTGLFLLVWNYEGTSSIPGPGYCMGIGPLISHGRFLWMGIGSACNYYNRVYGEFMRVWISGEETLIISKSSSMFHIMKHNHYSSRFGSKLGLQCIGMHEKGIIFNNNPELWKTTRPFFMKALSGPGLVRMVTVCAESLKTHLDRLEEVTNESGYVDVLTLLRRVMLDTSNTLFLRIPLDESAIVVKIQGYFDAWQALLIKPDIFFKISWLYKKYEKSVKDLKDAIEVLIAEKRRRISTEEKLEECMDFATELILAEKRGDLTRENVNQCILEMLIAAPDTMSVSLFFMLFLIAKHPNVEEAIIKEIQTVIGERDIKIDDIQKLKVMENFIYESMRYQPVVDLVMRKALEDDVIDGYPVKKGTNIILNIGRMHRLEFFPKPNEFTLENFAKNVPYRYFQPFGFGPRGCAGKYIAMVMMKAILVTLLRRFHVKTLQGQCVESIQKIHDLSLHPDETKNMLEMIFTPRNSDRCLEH
Method in brief: (§1)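 Tritiated water release assay using lyophilized, twice-washed human term placental microsomes (0.1 mg protein) with [1-³H]androstenedione at 0.25 μM (5 × KM) and inhibitor at 0.25 or 1.25 μM. NADPH-generating system in 10 mM K phosphate with KCl, EDTA and DTT; 15 min at 25 °C. Stopped with CHCl₃; charcoal-treated aqueous ³H₂O counted. Triplicates; % inhibition versus concurrent controls.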

Aromatase [2] = target: T1, Aromatase; assay: Inhibition of 1.25 uM [1-3H]-androst-4-ene-3,17-dione binding to Cytochrome P450 19A1; method in brief: as §1

Compound	Inhibition (Aromatase [1])	Inhibition (Aromatase [2])
C[C@]12CCC(=O)C=C1C[C@@H](Sc1ccc(N)cc1)[C@@H]1[C@@H]2CC[C@]2(C)C(=O)CC[C@@H]12	54.8%	83.1%
C[C@]12CC[C@H]3[C@@H](CCC4=CC(=O)CC[C@@]43N=C=O)[C@@H]1CCC2=O	< 2%	< 2%
C[C@]12CC[C@H]3[C@@H](CCC4=CC(=O)CC[C@@]43CNC(=O)C(F)(F)F)[C@@H]1CCC2=O	2.5%	11.4%
C[C@]12CCC(=O)C(O)=C1CC[C@@H]1[C@@H]2CC[C@]2(C)C(=O)CC[C@@H]12 [FORMESTANE]	50.1%	81.6%
COC(=O)N[C@]12CCC(=O)C=C1CC[C@H]1[C@@H]3CCC(=O)[C@@]3(C)CC[C@@H]12	< 2%	< 2%
C[C@]12CC[C@H]3[C@@H](CCC4=CC(=O)CC[C@@]43/C=N\O)[C@@H]1CCC2=O	8.6%	4.1%
CC(=O)NC[C@]12CCC(=O)C=C1CC[C@@H]1[C@@H]2CC[C@]2(C)C(=O)CC[C@@H]12	< 2%	13.2%
C[C@]12CC[C@H]3[C@@H](CCC4=CC(=O)CC[C@@]43N)[C@@H]1CCC2=O	9.4% and 6.9%	19.2% and 10.9%
